Test results taken from PMC8992012 (Bioorganic & medicinal chemistry, 2021).

Tested on: NF-κB
Assay: NF-κB activation using THP1-Blue NF-κB cells
Type: cell-based, human
Conditions: Homo sapiens, 20 h, read-out: NF-κB SEAP Compound alone % Activation
Outline: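 THP1-Blue NF-κB cells carry a stably integrated NF-κB-inducible SEAP. They were plated at 10^5 cells/well in RPMI with 10% FBS, penicillin, streptomycin and Normocin, then treated for 20 h with 5 μM test compound (0.5% DMSO final), alone or with LPS at 10 ng/mL. Supernatant SEAP was read colorimetrically at 630 nm. Signals were two-point normalized: baseline (vehicle or LPS) 100%, reference hit 200%.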

Structure (SMILES)	activation at 5 µM [%]
CCCc1csc(NC(=O)c2ccc(S(=O)(=O)N3CCCCC3)cc2)n1 [Compound 12i, 4-(piperidin-1-ylsulfonyl)-N-(4-propylthiazol-2-yl)benzamide]	100
CCCN1CCN(S(=O)(=O)c2ccc(C(=O)Nc3nc(-c4cc(C)ccc4C)cs3)cc2)CC1 [Compound 54k, N-(4-(2,5-dimethylphenyl)thiazol-2-yl)-4-((4-propylpiperazin-1-yl)sulfonyl)benzamide]	100
Cc1cccc(-c2csc(NC(=O)c3ccc(S(=O)(=O)N4CCCCC4)cc3)n2)c1 [Compound 12c, 4-(piperidin-1-ylsulfonyl)-N-(4-(m-tolyl)thiazol-2-yl)benzamide]	100
Cc1csc(NC(=O)c2ccc(S(=O)(=O)N3CCCCC3)cc2)n1 [Compound 12g, N-(4-methylthiazol-2-yl)-4-(piperidin-1-ylsulfonyl)benzamide]	100

Same assay, conditions: compound alone, 5 μM, 20h

Structure (SMILES)	NF-κB activity (in words, SAR text to Table 1)
Cc1ccc(C)c(-c2csc(NC(=O)c3ccc(S(=O)(=O)N4CCCCC4)c([N+](=O)[O-])c3)n2)c1 [Compound 42f, N-(4-(2,5-dimethylphenyl)thiazol-2-yl)-3-nitro-4-(piperidin-1-ylsulfonyl)benzamide]	decline in activity
Cc1ccc(C)c(-c2csc(NC(=O)c3ccc(SC4CCCCC4)cc3)n2)c1 [Compound 45a, 4-(cyclohexylthio)-N-(4-(2,5-dimethylphenyl)thiazol-2-yl)benzamide]	none of these modifications at site E was tolerated
Cc1ccc(C)c(-c2nc(NC(=O)c3ccc(S(=O)(=O)N4CCCCC4)cc3)sc2-c2ccco2)c1 [Compound 18j, N-(4-(2,5-dimethylphenyl)-5-(furan-2-yl)thiazol-2-yl)-4-(piperidin-1-ylsulfonyl)benzamide]	completely inactive
Cc1ccc(C)c(-c2c[nH]c(NC(=O)c3ccc(S(=O)(=O)N4CCCCC4)cc3)n2)c1 [Compound 18a, N-(4-(2,5-dimethylphenyl)-1H-imidazol-2-yl)-4-(piperidin-1-ylsulfonyl)benzamide]	none of these molecules that replaced the thiazole functionality was active
Cc1ccc(C)c(-c2csc(NC(=O)c3ccc(S(=O)(=O)N4CCCCC4)cc3Cl)n2)c1 [Compound 42h, 2-chloro-N-(4-(2,5-dimethylphenyl)thiazol-2-yl)-4-(piperidin-1-ylsulfonyl)benzamide]	significantly dropped
CCOc1sc(NC(=O)c2ccc(S(=O)(=O)N3CCCCC3)cc2)nc1-c1cc(C)ccc1C [Compound 18l, N-(4-(2,5-dimethylphenyl)-5-ethoxythiazol-2-yl)-4-(piperidin-1-ylsulfonyl)benzamide]	partial activity
Cc1ccc(C)c(-c2csc(NC(=O)c3ccc(S(=O)(=O)N4CCCCC4)cn3)n2)c1 [Compound 42a, N-(4-(2,5-dimethylphenyl)thiazol-2-yl)-5-(piperidin-1-ylsulfonyl)picolinamide]	loss of activity
Cc1ccc(C)c(-c2csc(NC(=O)c3ccc(C(=O)N4CCCCC4)cc3)n2)c1 [Compound 45c, N-(4-(2,5-dimethylphenyl)thiazol-2-yl)-4-(piperidine-1-carbonyl)benzamide]	none of these modifications at site E was tolerated
CCN(c1ccccc1)S(=O)(=O)c1ccc(C(=O)Nc2nc(-c3cc(C)ccc3C)cs2)cc1 [Compound 54d, N-(4-(2,5-dimethylphenyl)thiazol-2-yl)-4-(N-ethyl-N-phenylsulfamoyl)benzamide]	inactive
Cc1ccc(C)c(-c2csc(NC(=O)c3ccc(S(=O)(=O)N4CCCCC4)c(Cl)c3)n2)c1 [Compound 42d, 3-chloro-N-(4-(2,5-dimethylphenyl)thiazol-2-yl)-4-(piperidin-1-ylsulfonyl)benzamide]	retained NF-κB activity
C#Cc1sc(NC(=O)c2ccc(S(=O)(=O)N3CCCCC3)cc2)nc1-c1cc(C)ccc1C [Compound 18o, N-(4-(2,5-dimethylphenyl)-5-ethynylthiazol-2-yl)-4-(piperidin-1-ylsulfonyl)benzamide]	weak activity
CCCc1csc(NC(=O)c2ccc(S(=O)(=O)N3CCCCC3)cc2)n1 [Compound 12i, 4-(piperidin-1-ylsulfonyl)-N-(4-propylthiazol-2-yl)benzamide]	None of these molecules had any NF-κB activity
CCCN(CCC)S(=O)(=O)c1ccc(C(=O)Nc2nc(-c3cc(C)ccc3C)cs2)cc1 [Compound 54b, N-(4-(2,5-dimethylphenyl)thiazol-2-yl)-4-(N,N-dipropylsulfamoyl)benzamide]	active
Cc1cccc(-c2csc(NC(=O)c3ccc(S(=O)(=O)N4CCCCC4)cc3)n2)c1C [Compound 12l, N-(4-(2,3-dimethylphenyl)thiazol-2-yl)-4-(piperidin-1-ylsulfonyl)benzamide]	retained activity
CCCN1CCN(S(=O)(=O)c2ccc(C(=O)Nc3nc(-c4cc(C)ccc4C)cs3)cc2)CC1 [Compound 54k, N-(4-(2,5-dimethylphenyl)thiazol-2-yl)-4-((4-propylpiperazin-1-yl)sulfonyl)benzamide]	inactive
Cc1ccc(C)c(-c2ccc(NC(=O)c3ccc(S(=O)(=O)N4CCCCC4)cc3)nc2)c1 [Compound 18c, N-(5-(2,5-dimethylphenyl)pyridin-2-yl)-4-(piperidin-1-ylsulfonyl)benzamide]	none of these molecules that replaced the thiazole functionality was active
O=C(Nc1nc(-c2cccc3ccccc23)cs1)c1ccc(S(=O)(=O)N2CCCCC2)cc1 [Compound 12q, N-(4-(naphthalen-1-yl)thiazol-2-yl)-4-(piperidin-1-ylsulfonyl)benzamide]	equally potent
Cc1ccc(C)c(-c2csc(NC(=O)c3ccc(S(=O)(=O)N4CCCCC4)s3)n2)c1 [Compound 42c, N-(4-(2,5-dimethylphenyl)thiazol-2-yl)-5-(piperidin-1-ylsulfonyl)thiophene-2-carboxamide]	loss of activity
CC(=O)N1CCN(S(=O)(=O)c2ccc(C(=O)Nc3nc(-c4cc(C)ccc4C)cs3)cc2)CC1 [Compound 54j, 4-((4-acetylpiperazin-1-yl)sulfonyl)-N-(4-(2,5-dimethylphenyl)thiazol-2-yl)benzamide]	inactive
CCCN(CC)S(=O)(=O)c1ccc(C(=O)Nc2nc(-c3cc(C)ccc3C)cs2)cc1 [Compound 54a, N-(4-(2,5-dimethylphenyl)thiazol-2-yl)-4-(N-ethyl-N-propylsulfamoyl)benzamide]	active
Cc1ccc(C)c(-c2csc(NC(=O)c3ccc(S(=O)(=O)N4CCCCC4)cc3Br)n2)c1 [Compound 42i, 2-bromo-N-(4-(2,5-dimethylphenyl)thiazol-2-yl)-4-(piperidin-1-ylsulfonyl)benzamide]	significantly dropped
Cc1ccc(C)c(-c2csc(NC(=O)c3ccc(S(=O)(=O)N4CCN(C(=O)OC(C)(C)C)CC4)cc3)n2)c1 [Compound 54f, tert-butyl 4-((4-((4-(2,5-dimethylphenyl)thiazol-2-yl)carbamoyl)phenyl)sulfonyl)piperazine-1-carboxylate]	inactive
Cc1cccc(-c2csc(NC(=O)c3ccc(S(=O)(=O)N4CCCCC4)cc3)n2)c1 [Compound 12c, 4-(piperidin-1-ylsulfonyl)-N-(4-(m-tolyl)thiazol-2-yl)benzamide]	inactive
Cc1ccc(Br)cc1-c1csc(NC(=O)c2ccc(S(=O)(=O)N3CCCCC3)cc2)n1 [Compound 12e, N-(4-(5-bromo-2-methylphenyl)thiazol-2-yl)-4-(piperidin-1-ylsulfonyl)benzamide]	active
Cc1ccc(C)c(-c2nc(NC(=O)c3ccc(S(=O)(=O)N4CCCCC4)cc3)sc2-c2ccccc2)c1 [Compound 18i, N-(4-(2,5-dimethylphenyl)-5-phenylthiazol-2-yl)-4-(piperidin-1-ylsulfonyl)benzamide]	completely inactive
CCCC1CCN(S(=O)(=O)c2ccc(C(=O)Nc3nc(-c4cc(C)ccc4Br)cs3)cc2)CC1 [Compound 55, N-(4-(2-bromo-5-methylphenyl)thiazol-2-yl)-4-((4-propylpiperidin-1-yl)sulfonyl)benzamide]	retained NF-κB activity
Cc1csc(NC(=O)c2ccc(S(=O)(=O)N3CCCCC3)cc2)n1 [Compound 12g, N-(4-methylthiazol-2-yl)-4-(piperidin-1-ylsulfonyl)benzamide]	None of these molecules had any NF-κB activity
CCOC1CCN(S(=O)(=O)c2ccc(C(=O)Nc3nc(-c4cc(C)ccc4C)cs3)cc2)CC1 [Compound 54g, N-(4-(2,5-dimethylphenyl)thiazol-2-yl)-4-((4-ethoxypiperidin-1-yl)sulfonyl)benzamide]	very potent

Same assay, conditions: in presence of LPS, compared to compound 1

Structure (SMILES)	NF-κB induction in the presence of LPS (in words, Fig. 6)
C#CC1CCN(S(=O)(=O)c2ccc(C(=O)Nc3nc(-c4cc(N=[N+]=[N-])ccc4C)cs3)cc2)CC1 [Compound 69, N-(4-(5-azido-2-methylphenyl)thiazol-2-yl)-4-((4-ethynylpiperidin-1-yl)sulfonyl)benzamide]	perfect overlapping dose-response curve
Cc1ccc(N=[N+]=[N-])c(-c2csc(NC(=O)c3ccc(S(=O)(=O)N4CCCCC4)cc3)n2)c1 [Compound 66, N-(4-(2-azido-5-methylphenyl)thiazol-2-yl)-4-(piperidin-1-ylsulfonyl)benzamide]	inactive
C#CC1CCN(S(=O)(=O)c2ccc(C(=O)Nc3nc(-c4cc(C)ccc4C)cs3)cc2)CC1 [Compound 68d, N-(4-(2,5-dimethylphenyl)thiazol-2-yl)-4-((4-ethynylpiperidin-1-yl)sulfonyl)benzamide]	modestly active
